Laboratory results published in ChEMBL document CHEMBL1127512 (J Med Chem, 1994).
pKi: −log10 of the molar value.

Columns and labels:
[1] = system: Opioid receptors; delta & kappa; experiment: Selectivity ratio of delta opioid receptor to that of kappa opioid receptor; assay type: protein assay
[2] = target: T1, Opioid receptors; mu & kappa (Homo sapiens) (UniProt P41145+P35372); experiment: Selectivity ratio of mu opioid receptor to that of kappa opioid receptor; assay type: protein assay
[3] = target: Kappa-type opioid receptor (Cavia porcellus, UniProt P41144); experiment: The binding affinity on kappa-opioid receptor using [3H]- U-69,593 as radioligand
Method in brief: (§1)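 Competition binding in guinea pig brain membranes against selective tritiated radioligands. Displacement of [3H]U69593 at kappa, [3H]DAMGO at mu, [3H]DPDPE at delta sites.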

[4] = (§2) Inhibitory concentration was tested on electrically stimulated mouse vas deferens using DADLE as delta opioid receptor agonist at 100 nM of the compound; assay type: functional
Method in brief: (§3)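 Electrically stimulated guinea pig ileal longitudinal muscle (ethylketazocine, morphine) and mouse vas deferens (DADLE). Antagonist 100 nM preincubated 15 min before standard agonist testing. IC50 ratio = agonist IC50 with antagonist divided by control agonist IC50 in the same preparation. For the kappa line, Ke = [antagonist]/(IC50 ratio − 1).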

Mu-type opioid receptor = Mu-type opioid receptor (Cavia porcellus, UniProt P97266); experiment: The binding affinity against mu-opioid receptor using [3H]- DAMGO as radioligand; method in brief: as §1
[5] = target: T1, Opioid receptors; mu & kappa (Homo sapiens); experiment: (§4) Selectivity ratio of kappa opioid receptor to that of mu opioid receptor; assay type: protein assay
[6] = target: Opioid receptors; delta & kappa (Homo sapiens) (UniProt P41145+P41143); experiment: (§5) Selectivity ratio of kappa opioid receptor to that of delta opioid receptor; assay type: protein assay
[7] = (§6) Inhibitory concentration was tested on electrically stimulated guinea pig ileal longitudinal muscle using ethylketazocine as kappa opioid receptor agonist at 100 nM of the compound; assay type: functional; method in brief: as §3
[8] = (§7) Inhibitory concentration was tested on electrically stimulated guinea pig ileal longitudinal muscle using Morphine as mu opioid receptor agonist at 100 nM of the compound; assay type: functional; method in brief: as §3
[9] = (§8) Antagonist potency at a concentration of 100 nM; assay type: functional; method in brief: as §3
[10] = target: Kappa-type opioid receptor (Cavia porcellus) (UniProt P41144); experiment: as §4
[11] = target: Kappa-type opioid receptor (Cavia porcellus) (UniProt P41144); experiment: as §5
[12] = target: Kappa-type opioid receptor (Cavia porcellus) (UniProt P41144); experiment: as §6; assay type: functional; method in brief: as §3
[13] = target: Mu-type opioid receptor (Cavia porcellus) (UniProt P97266); experiment: as §7; assay type: functional; method in brief: as §3
[14] = target: Kappa-type opioid receptor (Cavia porcellus) (UniProt P41144); experiment: as §8; assay type: functional; method in brief: as §3
[15] = target: Delta-type opioid receptor (Mus musculus) (UniProt P32300); experiment: as §2; assay type: functional; method in brief: as §3
Delta-type opioid receptor (Mus musculus), sequence (P32300 whole entry): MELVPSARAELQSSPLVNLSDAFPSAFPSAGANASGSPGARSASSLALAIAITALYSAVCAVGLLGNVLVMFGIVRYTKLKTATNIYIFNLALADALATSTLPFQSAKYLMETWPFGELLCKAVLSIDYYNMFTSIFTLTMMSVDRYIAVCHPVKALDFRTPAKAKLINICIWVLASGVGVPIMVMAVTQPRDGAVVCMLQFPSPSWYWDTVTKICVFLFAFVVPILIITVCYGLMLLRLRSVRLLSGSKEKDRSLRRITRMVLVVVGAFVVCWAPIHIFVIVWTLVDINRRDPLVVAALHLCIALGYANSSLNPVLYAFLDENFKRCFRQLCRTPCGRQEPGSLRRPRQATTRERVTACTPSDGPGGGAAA

Mu-type opioid receptor, sequence (P97266 whole entry): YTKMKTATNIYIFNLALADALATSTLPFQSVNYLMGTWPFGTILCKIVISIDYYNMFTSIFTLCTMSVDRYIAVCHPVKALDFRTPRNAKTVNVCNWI
Mu-type opioid receptor (Cavia porcellus), sequence (P97266 whole entry): as above
T1 sequence (P35372 whole entry, looked up): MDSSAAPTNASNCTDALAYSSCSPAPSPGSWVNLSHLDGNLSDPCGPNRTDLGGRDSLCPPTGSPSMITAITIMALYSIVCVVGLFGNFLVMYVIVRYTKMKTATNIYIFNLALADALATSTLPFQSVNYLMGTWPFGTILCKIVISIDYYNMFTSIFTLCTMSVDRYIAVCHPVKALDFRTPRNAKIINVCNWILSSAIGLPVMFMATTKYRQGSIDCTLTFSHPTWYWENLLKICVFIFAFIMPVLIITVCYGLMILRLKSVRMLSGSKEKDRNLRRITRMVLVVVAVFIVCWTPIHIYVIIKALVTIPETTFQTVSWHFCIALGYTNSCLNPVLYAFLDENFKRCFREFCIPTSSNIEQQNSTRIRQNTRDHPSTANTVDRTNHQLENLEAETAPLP
T1 sequence (P41145 whole entry, looked up): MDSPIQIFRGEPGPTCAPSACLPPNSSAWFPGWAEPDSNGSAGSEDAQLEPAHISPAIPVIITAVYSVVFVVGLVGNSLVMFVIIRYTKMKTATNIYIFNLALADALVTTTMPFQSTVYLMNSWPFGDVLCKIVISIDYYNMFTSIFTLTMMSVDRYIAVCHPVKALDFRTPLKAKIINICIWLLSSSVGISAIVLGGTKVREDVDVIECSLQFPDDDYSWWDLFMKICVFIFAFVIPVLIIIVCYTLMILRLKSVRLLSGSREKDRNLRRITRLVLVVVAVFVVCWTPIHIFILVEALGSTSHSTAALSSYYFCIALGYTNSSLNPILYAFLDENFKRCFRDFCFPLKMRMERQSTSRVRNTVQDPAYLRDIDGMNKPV
Opioid receptors; delta & kappa (Homo sapiens), sequence (P41143 whole entry, looked up): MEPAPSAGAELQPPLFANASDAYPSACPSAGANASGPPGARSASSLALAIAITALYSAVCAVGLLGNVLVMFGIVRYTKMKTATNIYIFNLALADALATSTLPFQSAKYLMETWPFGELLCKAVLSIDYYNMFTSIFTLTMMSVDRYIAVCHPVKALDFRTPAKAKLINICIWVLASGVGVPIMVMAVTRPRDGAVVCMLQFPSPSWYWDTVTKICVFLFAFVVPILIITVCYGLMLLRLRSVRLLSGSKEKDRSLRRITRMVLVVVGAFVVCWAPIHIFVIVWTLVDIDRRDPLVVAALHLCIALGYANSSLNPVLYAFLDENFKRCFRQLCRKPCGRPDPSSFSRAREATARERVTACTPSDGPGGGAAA
Opioid receptors; delta & kappa (Homo sapiens), sequence (P41145 whole entry, looked up): as the sequence (P41145 whole entry, looked up) above
Kappa-type opioid receptor, sequence (P41144 whole entry): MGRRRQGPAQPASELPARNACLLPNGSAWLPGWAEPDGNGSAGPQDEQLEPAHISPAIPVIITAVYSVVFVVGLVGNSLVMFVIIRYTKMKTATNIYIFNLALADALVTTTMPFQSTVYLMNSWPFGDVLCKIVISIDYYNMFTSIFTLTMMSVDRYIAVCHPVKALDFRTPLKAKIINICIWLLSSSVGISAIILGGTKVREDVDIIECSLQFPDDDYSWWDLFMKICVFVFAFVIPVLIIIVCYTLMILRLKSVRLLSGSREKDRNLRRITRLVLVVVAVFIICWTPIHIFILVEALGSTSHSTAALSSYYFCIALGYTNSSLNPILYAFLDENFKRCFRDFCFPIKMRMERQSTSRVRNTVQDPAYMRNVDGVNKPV
Kappa-type opioid receptor (Cavia porcellus), sequence (P41144 whole entry): as above

**Q.** With NCCN1CC[C@]23c4c5ccc(O)c4O[C@H]2c2[nH]c4c(c2C[C@@]3(O)[C@H]1C5)C[C@@]1(O)[C@H]2Cc3ccc(O)c5c3[C@@]1(CCN2CC1CC1)[C@H]4O5 as the compound, how does the Ratio [1] read?
**A.** 41

**Q.** What about the Ratio [2] of the same compound?
**A.** 14

**Q.** And the pKi [3]?
**A.** 8.47

**Q.** And the Ratio [4]?
**A.** 1.9

**Q.** And the pKi (Mu-type opioid receptor)?
**A.** 7.34

**Q.** What about the Ratio [5] of the same compound?
**A.** 12.5

**Q.** And the Ratio [6]?
**A.** 10

**Q.** And the Ratio [7]?
**A.** 20

**Q.** And the Ratio [8]?
**A.** 1.6

**Q.** And the Ke [9]?
**A.** 5.1 nM

**Q.** What does the source list for Oc1ccc2c3c1O[C@H]1c4[nH]c5c(c4C[C@@]4(O)[C@@H](C2)NCC[C@]314)C[C@@]1(O)[C@H]2Cc3ccc(O)c4c3[C@@]1(CCN2CC1CC1)[C@H]5O4?
**A.** Ratio [10]: 22; Ratio [11]: 4.8; Ratio [12]: 41; Ratio [13]: 1.9; Ke [14]: 2.5 nM; Ratio [15]: 8.5

**Q.** Which results are given for CCCCCN1CC[C@]23c4c5ccc(O)c4O[C@H]2c2[nH]c4c(c2C[C@@]3(O)[C@H]1C5)C[C@@]1(O)[C@H]2Cc3ccc(O)c5c3[C@@]1(CCN2CC1CC1)[C@H]4O5?
**A.** Ratio [10]: 8.7; Ratio [11]: 8.7; Ratio [12]: 27; Ratio [13]: 3.1; Ke [14]: 3.8 nM; Ratio [15]: 3.1

**Q.** With N=C(N)NCCN1CC[C@]23c4c5ccc(O)c4O[C@H]2c2[nH]c4c(c2C[C@@]3(O)[C@H]1C5)C[C@@]1(O)[C@H]2Cc3ccc(O)c5c3C1(CCN2CC1CC1)[C@H]4O5 as the compound, how does the Ratio [1] read?
**A.** 63

**Q.** What about the Ratio [2] of the same compound?
**A.** 85

**Q.** What about the pKi [3] of the same compound?
**A.** 9.23

**Q.** What about the Ratio [4] of the same compound?
**A.** 1

**Q.** And the pKi (Mu-type opioid receptor)?
**A.** 7.30

**Q.** What about the Ratio [5] of the same compound?
**A.** 15

**Q.** And the Ratio [6]?
**A.** 27

**Q.** And the Ratio [7]?
**A.** 27

**Q.** And the Ratio [8]?
**A.** 1.7

**Q.** And the Ke [9]?
**A.** 3.8 nM

**Q.** For Oc1ccc2c3c1O[C@H]1c4[nH]c5c(c4C[C@@]4(O)[C@@H](C2)N(CCc2ccccc2)CC[C@]314)C[C@@]1(O)[C@H]2Cc3ccc(O)c4c3[C@@]1(CCN2CC1CC1)[C@H]5O4, which Ratio [10] is on record?
**A.** 24

**Q.** And the Ratio [11]?
**A.** 181

**Q.** What about the Ratio [12] of the same compound?
**A.** 44

**Q.** What about the Ratio [13] of the same compound?
**A.** 1.8

**Q.** And the Ke [14]?
**A.** 2.4 nM

**Q.** And the Ratio [15]?
**A.** 2.4

**Q.** With CC(=O)N1CC[C@]23c4c5ccc(O)c4O[C@H]2c2[nH]c4c(c2C[C@@]3(O)[C@H]1C5)C[C@@]1(O)[C@H]2Cc3ccc(O)c5c3[C@@]1(CCN2CC1CC1)[C@H]4O5 as the compound, how does the Ratio [10] read?
**A.** 2.4

**Q.** And the Ratio [11]?
**A.** 1.5

**Q.** What about the Ratio [12] of the same compound?
**A.** 4.3

**Q.** And the Ratio [13]?
**A.** 1.8

**Q.** What about the Ke [14] of the same compound?
**A.** 30.3 nM

**Q.** What about the Ratio [15] of the same compound?
**A.** 2.8

**Q.** Which results are given for CCCCN1CC[C@]23c4c5ccc(O)c4O[C@H]2c2[nH]c4c(c2C[C@@]3(O)[C@H]1C5)C[C@@]1(O)[C@H]2Cc3ccc(O)c5c3[C@@]1(CCN2CC1CC1)[C@H]4O5?
**A.** Ratio [2]: 1820; pKi [3]: 10.40; Ratio [4]: 1.9; pKi (Mu-type opioid receptor): 7.14; Ratio [7]: 61; Ratio [8]: 1.8; Ke [9]: 1.7 nM

**Q.** Which Ratio [1] does the source give for O=C(NCCN1CC[C@]23c4c5ccc(O)c4O[C@H]2c2[nH]c4c(c2C[C@@]3(O)C1=C5)C[C@@]1(O)[C@H]2Cc3ccc(O)c5c3[C@@]1(CCN2CC1CC1)[C@H]4O5)OCc1ccccc1 here?
**A.** 325

**Q.** What about the Ratio [2] of the same compound?
**A.** 194

**Q.** What about the Ratio [5] of the same compound?
**A.** 5.7

**Q.** And the Ratio [6]?
**A.** 5.7

**Q.** What about the Ratio [7] of the same compound?
**A.** 26

**Q.** And the Ratio [8]?
**A.** 4.5

**Q.** What about the Ke [9] of the same compound?
**A.** 4 nM

**Q.** For Oc1ccc2c3c1O[C@H]1c4[nH]c5c(c4C[C@@]4(O)[C@@H](C2)N(CC2CC2)CC[C@]314)C[C@@]1(O)[C@H]2Cc3ccc(O)c4c3[C@@]1(CCN2CC1CC1)[C@H]5O4, which Ke [9] is on record?
**A.** 0.55 nM

**Q.** With CCN1CC[C@]23c4c5ccc(O)c4O[C@H]2c2[nH]c4c(c2C[C@@]3(O)[C@H]1C5)C[C@@]1(O)[C@H]2Cc3ccc(O)c5c3[C@@]1(CCN2CC1CC1)[C@H]4O5 as the compound, how does the Ratio [10] read?
**A.** 14

**Q.** And the Ratio [11]?
**A.** 3.5

**Q.** And the Ratio [12]?
**A.** 22

**Q.** And the Ratio [13]?
**A.** 1.6

**Q.** What about the Ke [14] of the same compound?
**A.** 4.7 nM

**Q.** What about the Ratio [15] of the same compound?
**A.** 6.3

**Q.** With NCC(=O)NCC(=O)N1CC[C@]23c4c5ccc(O)c4O[C@H]2c2[nH]c4c(c2C[C@@]3(O)[C@H]1C5)C[C@@]1(O)[C@H]2Cc3ccc(O)c5c3[C@@]1(CCN2CC1CC1)[C@H]4O5 as the compound, how does the Ratio [1] read?
**A.** > 15

**Q.** And the Ratio [2]?
**A.** 3

**Q.** What about the pKi [3] of the same compound?
**A.** 7.68

**Q.** What about the Ratio [4] of the same compound?
**A.** 0.67

**Q.** What about the pKi (Mu-type opioid receptor) of the same compound?
**A.** 7.18

**Q.** And the Ratio [5]?
**A.** 4.8

**Q.** What about the Ratio [7] of the same compound?
**A.** 9.6

**Q.** And the Ratio [8]?
**A.** 2

**Q.** What about the Ke [9] of the same compound?
**A.** 11.7 nM

**Q.** Which results are given for NCC(=O)N1CC[C@]23c4c5ccc(O)c4O[C@H]2c2[nH]c4c(c2C[C@@]3(O)[C@H]1C5)C[C@@]1(O)[C@H]2Cc3ccc(O)c5c3[C@@]1(CCN2CC1CC1)[C@H]4O5?
**A.** Ratio [10]: 8.4; Ratio [11]: 5.4; Ratio [12]: 11.8; Ratio [13]: 1.4; Ke [14]: 9.3 nM; Ratio [15]: 2.2
